Source: PubChem (several laboratories)
In the library only some 29% were active in any assay of this set; here they are far more common.
CYP2C19 act: activators of human cytochrome P450 2C19 | 96,000 tested, under 10 active | activation factor at 5 µM | recombinant CYP2C19, luciferin-H EGE luminescence; stronger effect = higher value; 0 = fully inhibited enzyme, 1 = untreated enzyme | P33261 | AID 1025;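 active = activation factor of at least 2 at 5 µM in the primary screen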
Target sequence (P33261 whole entry, looked up): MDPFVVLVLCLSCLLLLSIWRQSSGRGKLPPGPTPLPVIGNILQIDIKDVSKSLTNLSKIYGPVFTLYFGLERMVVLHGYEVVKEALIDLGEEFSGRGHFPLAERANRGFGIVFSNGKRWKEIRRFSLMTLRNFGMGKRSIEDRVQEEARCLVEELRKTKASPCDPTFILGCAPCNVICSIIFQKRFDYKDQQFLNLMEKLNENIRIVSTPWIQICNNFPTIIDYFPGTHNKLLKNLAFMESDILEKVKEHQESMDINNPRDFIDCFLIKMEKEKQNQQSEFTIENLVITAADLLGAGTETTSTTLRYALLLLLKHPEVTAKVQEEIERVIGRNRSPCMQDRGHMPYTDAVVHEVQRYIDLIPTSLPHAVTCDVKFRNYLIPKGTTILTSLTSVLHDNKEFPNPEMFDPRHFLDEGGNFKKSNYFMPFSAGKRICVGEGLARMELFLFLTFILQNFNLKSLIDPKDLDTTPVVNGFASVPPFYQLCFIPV
CYP2C9 inh: inhibitors of human CYP2C9; actives 20% (n = 96,000); P11712; inhibition, % at 5 µM; CYP2C9 Supersomes, luciferin-H conversion, luminescence;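 active = blocking of liver enzyme CYP2C9 beyond about 50% at 5 µM, limit read from the data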
E coli WT exp: growth inhibitors of E. coli BW25113 wild type. actives 0.15% (n = 98,000). growth inhibition, % at 100 µM. OD600 absorbance;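 active = growth inhibition above about 50% at one test dose, limit read from the data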;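 note: growth measured after 20 h incubation at 37 °C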
CYP2C19 inh: blocks human cytochrome P450 2C19. CYP2C19 Supersomes, luciferin-H EGE luminescence, 30 min. actives 21% (n = 96,000). inhibition, % at 5 µM;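 active = CYP2C19 inhibition above a set limit at 5 µM in the primary screen, cut at about 50% in these data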
CYP2C9 act: increases human cytochrome P450 2C9 activity | P11712 | recombinant CYP2C9, luciferin-H conversion, luminescence; stronger effect = higher value; factor 1 = untreated enzyme, 0 = blocked | activation factor at 5 µM | actives 1.4% (n = 96,000) | AID 1024;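 active = activation factor of 2 or more for CYP2C9 at a 5 µM dose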
tolC growth inh: growth inhibitors of E. coli BW25113 tolC mutant; OD615; growth inhibition, % at 10 µM (by protocol); actives 2.2% (n = 65,000); AID 573;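 active = growth inhibition at or above a cutoff equal to the mean over every tested compound plus 3 SD, cut at about 60% in these data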;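 note: growth measured after 20 h incubation at 37 °C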
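Assay system: tolC-deleted E. coli BW25113. Medium: kanamycin-containing LB broth (50 µg/mL). Dosing: 10 µM final, single dose. Timing: bacterial growth with compound for 20 h at 37 °C. Detection: A615 absorbance measurement. Read-out basis: growth inhibition in percent.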
A number is an active result; n = inactive; x = no result shown.

SMILES	CYP2C19 act	CYP2C9 inh	E coli WT exp	CYP2C19 inh	CYP2C9 act	tolC growth inh
O=C(O)C1CC(=O)N(c2ccc(OCc3ccccc3)cc2)C1 (stereo not given)	n	n	n	n	n	x
NNC(=O)c1cccc(COc2ccccc2Br)c1	n	77.6	n	98.0	n	x
CCCCNC(=O)CS(=O)Cc1nc(-c2cccc(Cl)c2)oc1C (stereo not given)	n	62	n	n	n	n
CCN(Cc1ccccc1)S(=O)(=O)c1ccc2oc(C(=O)O)c(C)c2c1	n	98	n	n	n	n
Cc1cc2ccccc2c(=O)n1CC(=O)NCC(=O)N1CCN(c2ccccc2F)CC1	n	n	n	n	2.1	n
COc1ccc(NC(=O)C(CCS(C)(=O)=O)N2C(=O)c3ccccc3C2=O)cc1 (stereo not given)	n	n	n	n	n	x
CSc1cccc(NC(=O)CN(Cc2ccc(Cl)cc2)S(C)(=O)=O)c1	n	91.8	n	92.0	n	x
CCOC(=O)c1cccc(NC(=O)CSc2nnc(COc3ccccc3C)o2)c1	n	n	n	n	n	n
COc1ccc(NC(C)C(=O)N/N=C/c2ccccc2OCc2ccc(Br)cc2)cc1 (stereo not given)	n	69	n	n	n	x
COc1ccccc1CNC(=O)c1cc2c(s1)CS(=O)(=O)C2	n	n	n	n	n	n
COc1ccc(NC(=O)Nc2nnc(-c3ccccc3SCc3ccccc3)s2)cc1	n	n	n	n	n	x
O=C(Nc1ccccc1C(=O)N1CCCCC1)C1CCCCC1	n	56	n	n	n	n
CCN1CCn2c3c(c4cc(C)ccc42)CCCC31 (stereo not given)	n	52	n	54	n	n
O=C(CCN1C(=O)c2ccccc2C1=O)Nc1ccccc1C(=O)N1CCOCC1	n	n	n	n	n	x
Cc1nnc(NC(=O)CC(CN(C)S(=O)(=O)c2ccccc2)c2ccccc2)s1 (stereo not given)	n	n	n	69.6	n	x
CCOC(=O)c1cccc(-n2c(C)nc3ccccc3c2=O)c1	n	n	n	n	n	n
Cn1cc(S(=O)(=O)N2CCN(c3ccccc3)CC2)c(=O)n(C)c1=O	n	n	n	n	n	x
O=C(CCCn1c(=O)[nH]c2cc(Cl)ccc2c1=O)NCCCN1CCCC1	n	68.8	n	n	n	n
COC(=O)c1sccc1NC(=O)c1cccc(OC)c1	n	n	n	n	n	x
O=C(/C=C/N1CCOCC1)c1ccc(-c2ccccc2)cc1	n	89	n	n	n	n
C=CCn1c(Cc2csc(N)n2)nnc1SCC(=O)Nc1ccccc1C(F)(F)F	n	n	n	53	n	x
CCOC(=O)c1[nH]c(C)c(/C(O)=C2\C(=O)C(=O)N(CCN(C)C)C2c2ccncc2)c1C (stereo not given)	n	n	n	n	n	n
CN(C)S(=O)(=O)c1cccc(-c2nnc(-c3ccccc3)o2)c1	n	92	n	n	n	x
COC(=O)c1ccc(NC(=O)CCN2CCN(c3ccccc3)CC2)cc1	n	55.2	n	n	n	n
O=C(CN1C(=O)C2(OCCO2)c2ccccc21)c1ccc(Cl)cc1	x	x	n	x	x	n
SMILES	CYP2C19 act	CYP2C9 inh	E coli WT exp	CYP2C19 inh	CYP2C9 act	tolC growth inh
CCN(CC)c1cc(C)c2cc(NC(=O)CNC(C)=O)ccc2n1	n	n	n	n	n	n
COc1cccc(/C=N/n2c(C)nc3ccccc3c2=O)c1O	n	69	n	n	n	n
COC1(OC)N=C(N)C2(C#N)C(c3cccc(Oc4ccccc4)c3)C12C#N (stereo not given)	n	56	n	59	n	n
Cc1ccc(NC(=O)CN(C)S(=O)(=O)c2cccc3nsnc23)cc1C	n	78	n	n	n	n
COc1ccc(-c2nc(CSCC(=O)NCc3ccco3)c(C)o2)cc1	n	n	n	n	n	n
CC1(C)CC(=O)C(C(c2cccnc2)C2C(=O)CC(C)(C)CC2=O)C(=O)C1	n	n	n	n	n	n
COc1ccc(OC)c(C2C(C(C)=O)=C(O)C(=O)N2c2ccc(O)cc2)c1 (stereo not given)	n	n	n	n	n	n
CCn1c(=O)cc(SCC(=O)N2CCN(c3ccccn3)CC2)c2ccccc21	n	51.2	n	71.8	n	n
CN(CC(CC(=O)Nc1nncs1)c1ccccc1)S(=O)(=O)c1ccc(Br)cc1 (stereo not given)	n	56.6	n	94.5	n	x
CCCOc1ccc([N+](=O)[O-])cc1C1NC(=S)NC(c2ccccc2)=C1C(=O)OCC (stereo not given)	n	66.9	n	n	n	x
CCOc1ccc(CC(C(N)=O)C(N)=O)cc1CN(C)C	n	n	n	n	n	x
CCN(CC)S(=O)(=O)N1CCC(C(=O)NC2CCCc3ccccc32)CC1 (stereo not given)	x	x	n	x	x	n
Cc1cc(OCC(=O)c2ccc(F)cc2)ccc1N1C(=O)CCC1=O	n	n	n	n	n	n
CCn1nnnc1SCC(=O)c1ccc(NC(C)=O)cc1	n	n	n	n	n	n
CCn1c(CNC(=O)COc2ccc(C(C)C)cc2)nnc1SCC(=O)Nc1ccccc1F	n	71.0	n	52.6	n	x
CCCCC(=O)NC1(C(F)(F)F)C(=O)N(CC(C)C)C2=C1C(=O)CC(C)(C)C2 (stereo not given)	n	n	n	n	n	x
Cc1nc(Nc2nc(=O)c3ccccc3n2C)nc2c(C)cccc12	x	x	x	x	x	n
CC(Cl)C(=O)Nc1ncc(C(F)(F)F)cc1Cl (stereo not given)	n	n	n	n	n	x
CCOC(=O)n1c(=O)oc2cc(S(=O)(=O)N3CCCCC3)ccc21	x	x	n	x	x	n
C=CCNCCCCOc1ccc(C)cc1[N+](=O)[O-]	n	n	n	n	n	x
CC(C)OC(=O)C(CC(=O)O)NCc1ccccc1 (stereo not given)	n	n	n	n	n	n
COc1ccc(OC)c(NC(=O)NC2(C(F)(F)F)Oc3ccccc3O2)c1	n	n	n	n	n	n
O=C1NC2c3ccccc3C(=O)N2c2c1cnn2-c1ccccc1 (stereo not given)	x	x	n	x	x	n
COc1ccccc1NS(=O)(=O)c1cc(Cl)ccc1OC	n	n	n	97	n	n
O=C(CN1CCN(S(=O)(=O)c2ccccc2)CC1)NC(=O)NC1CCCCC1	n	74	n	55	n	x
CC1CC(C)CN(CCCNC(=O)COc2cc(=O)n(C)c3ccccc23)C1 (stereo not given)	x	x	x	x	x	n
CCOC(=O)C1CCCN(Cc2ccc(OCC)cc2)C1 (stereo not given)	n	n	n	76	n	x
COc1ccc(C2=CC(=O)OC3(CCCCC3)O2)cc1	n	87.9	n	95.0	n	n
